# T cruzi inh: inhibitors of intracellular T. cruzi growth, primary screen, luminescence, NIH3T3 host cells | T. cruzi beta-gal in NIH3T3, 90 h | inhibition, % (no concentration beside the values) | 300,000 tested, 1.4% active | AID 1885, 2009;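 active means mean inhibition across valid replicates above about 55%, limit read from the data; inconclusive means mean below that limit but half or more replicates reach it; inactive means mean below it, under half of replicates reach it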;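 further: signal also drops with host cell toxicity which is not excluded here; 0% = plate median of DMSO wells and 100% = zero luminescence signal; higher percent means less beta-gal luminescence so fewer parasites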
#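 Test system: β-gal T. cruzi (Tulahuen C4) inside NIH/3T3 cells / Quantity: 5,000 cells/well / Measured by: luminescence from GalScreen with 0.05% NP40, read after 60 min / Medium: DMEM plus 2% FBS / Measure: parasite load inhibition, % / Reagent: Tulahuen C4 trypomastigotes, 5000/well / Schedule: co-culture of at least 90 h after 3 h attachment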
# HSF1 inhib: HSF1 inhibitors in luciferase reporter cells, primary screen, cell-based, NIH3T3, luminescence. AID 2098, 2009. activity change, negative = inhibition, % at 7.5 µM (by protocol). NIH3T3-HGL HSE-luciferase, MG132-induced, luminescence 8 h; hits give low values. 300,000 tested, 0.77% active;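 active means more than half of replicate wells show activity change below -50%, luminescence cut by over half; inconclusive means some wells, but at most half, below -50%; inactive means no replicate well below -50%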;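 further: luciferase reports HSF-1 transcriptional activity via heat shock element; 0% = median of DMSO wells and -100% = zero luminescence signal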
# HSF1 activator: HSF-1 activators, primary screen, NIH3T3-HGL cells, MG132 stress, luminescence, single point. 300,000 tested, 1.7% active. NIH3T3-HGL HSF-1 luciferase reporter, 8 h; 100% = twice DMSO control signal. activation, % at 9 µM;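 active means mean replicate activation of at least 50% with a set share of replicates each reaching 50%; inconclusive means only one of those two conditions met; inactive means mean below 50% and too few replicates reaching it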;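 further: 0% = median of the neutral control wells and 100% = twice that signal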
# Hsp70 act: Hsp70 transcriptional activators, primary screen, cell-based, HeLa, Hsp70 promoter luciferase, luminescence, 10 µM; HeLa Hsp70 promoter luciferase reporter; scaled: vehicle 0, proteasome-inhibitor control 100%; activation, % at 10 µM; 200,000 tested, 0.04% active; AID 1203, 2008;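 active means activation above the mean across all tested compounds plus 3 SD, cutoff set per campaign, cut at about 5.5% in these data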;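 further: 100% = MG132 at 30 µM as the positive control and 0% = DMSO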
# Lmaj promast: Leishmania major promastigote growth inhibition, primary screen; Leishmania major promastigotes, resazurin fluorescence viability; AID 1063, 2008; 200,000 tested, 9% active; inhibition, % at 10 µM; in the data active means inhibition above about 50%;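 further: promastigotes grown with compound for 44 hours at 28 °C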
# Numbers without * were called inactive; ? = inconclusive; nt = not tested or not shown. Only a selection was taken, and hits are over-represented in it overall.
SMILES,T cruzi inh,HSF1 inhib,HSF1 activator,Hsp70 act,Lmaj promast
O=C(CCC(=O)N1CCCCCC1)NCc1ccc(F)cc1,0,0,-5,nt,nt
CSc1ccc(Cl)c(C(=O)OCC(=O)N(C)CCC#N)c1,-11,19,59*,-1,-5
CCN(CC)CCn1c(=N)n(CC(O)COc2ccccc2)c2ccccc21 (configuration not stated),-6,4,3,nt,nt
COc1ccccc1N1CCN(C(CNC(=O)C2CCCCC2)c2cccnc2)CC1 (configuration not stated),43,5,3,0,51*
Cc1c2cnn(-c3ccccc3)c(=O)c2c(C)n1CCCC(=O)N1CCN(c2ncccn2)CC1,nt,nt,nt,0,-7
CCc1cc(C(=O)NCC(c2cccs2)N2CCOCC2)sc1C (configuration not stated),-5,5,21,nt,nt
CCOc1ccccc1N1CCN(C(=S)NC(=O)C23CC4CC(CC(C4)C2)C3)CC1,14,6,13,0,31
CC(=O)Nc1ccc(NC(=O)CS(=O)(=O)c2cn(CC(=O)N3CCC(C)CC3)c3ccccc23)cc1,-3,-5,-2,nt,nt
CN(C)CCCN(C(=O)c1nc2ccccc2s1)c1nc2ccc(F)cc2s1,67*,1,-6,nt,nt
CC(C)(C)n1nnnc1C(c1ccc(F)cc1)N(Cc1ccc(F)cc1)Cc1ccco1 (configuration not stated),34,7,19,0,18
Cc1ccc(C(O)CN2C3=NCCN3c3ccccc32)cc1 (configuration not stated),-1,2,4,0,96*
COc1ccc(NC(C)C(=O)Nc2cc(C(F)(F)F)ccc2N2CCOCC2)c(OC)c1 (configuration not stated),19,nt,nt,0,72*
CCOc1cc(CNCCSc2nnnn2C)cc(Br)c1OCc1ccc(F)cc1,14,20,26,0,50*
COc1cccc(CN2CCN(Cc3cccn3-c3cccnc3)CC2CCO)c1 (configuration not stated),9,16,56*,0,-3
Cn1c(-c2ccccc2)cnc1NCc1cc2c(cc1[N+](=O)[O-])OCO2,8,-7,8,0,87*
c1ccc(-c2noc(CSc3nnc(Cc4cccs4)n3-c3ccccc3)n2)cc1,18,13,25,0,65*
Cc1cc(=O)[nH]c(N/N=C/c2ccccc2C(F)(F)F)n1,5,nt,nt,0,1
O=[N+]([O-])c1ccc(Cl)c(CN2CCC(O)CC2)c1,-16,-4,-1,0,62*
COc1ccc(C(=O)NC2CCN(CC(=O)NCc3cccc(OC)c3)CC2)cc1,-3,-2,5,nt,nt
COC(=O)c1[nH]c2ccc(C)cc2c1NC(=O)C(C)N1CCN(C2CCCCC2)CC1 (configuration not stated),-13,-6,13,0,37
Cc1nn(-c2ccc(Cl)cc2)c(=O)c2ccccc12,-4,5,-4,0,-3
COc1cccc(N2CCN(C(=S)NCc3ccco3)CC2)c1,5,31,55*,0,-4
CC1(C)CC(=O)C(C=Nc2ccc3cn[nH]c3c2)=C(O)C1,-11,32,54*,-1,1
COc1ccc(NS(=O)(=O)c2cccc(C(=O)NCC(c3ccco3)N3CCCC3)c2)cc1 (configuration not stated),50,-14,-35,nt,nt
CCCCN(C(=O)COC(=O)CSc1ccc([N+](=O)[O-])cc1)c1c(N)n(CCC)c(=O)[nH]c1=O,-9,4,4,nt,nt
SMILES,T cruzi inh,HSF1 inhib,HSF1 activator,Hsp70 act,Lmaj promast
CCCCn1c2c(c(=N)c3c1CCC3)CCC2,nt,nt,nt,0,100*
CN1CCN(CCOc2ccc(-c3ccccc3)cc2)CC1,43,-3,23,nt,nt
CC1(c2ccccc2Cl)NC(=O)N(CC(=O)c2ccc3c(c2)OCO3)C1=O (configuration not stated),4,-3,10,nt,nt
OC(COCc1cccs1)CN1CCN(c2ccccc2Cl)CC1 (configuration not stated),-12,2,-7,0,2
O=C(NCc1nnc(SCc2ccccc2)n1-c1ccccc1)C12CC3CC(CC(C3)C1)C2,41,35,90*,0,16
CC(C)CNS(=O)(=O)c1ccc(CCC(=O)N2CCOCC2)cc1,2,-73*,-80,0,-6
Cc1ccc(CNC(=O)CCC2CCCN(Cc3cc4ccccc4o3)C2)o1 (configuration not stated),56*,-6,-4,nt,nt
O=C(Nc1ccc2c(c1)CCCN2C(=O)c1ccco1)c1cc([N+](=O)[O-])ccc1Cl,-26,65,74*,nt,nt
CN(CCc1cnn(C)c1)Cc1cn[nH]c1-c1ccc(-c2ccccc2)cc1,28,17,30,0,90*
CNc1c(NS(=O)(=O)c2cc(OC)ccc2OC)c(=O)oc2ccccc12,-15,-2,13,nt,nt
CCC(C)(C)NC(=O)C(c1cccc(OC)c1OC)N(Cc1ccc(OC)cc1)C(=O)CCC(=O)Nc1cc(C)on1 (configuration not stated),24,28,60*,nt,nt
CN(Cc1ccccc1)c1ccc(S(=O)(=O)N2CCC(C(=O)O)CC2)cc1[N+](=O)[O-],5,-2,3,0,-6
CC1(c2ccc([N+](=O)[O-])cc2)NC(=O)NC1=O (configuration not stated),-13,5,-1,nt,nt
C#Cc1ccc2c(c1)COc1c3ccccc3nn1-2,0,34,61*,nt,nt
COc1ccccc1OCCOCCOc1ccc(C)cc1[N+](=O)[O-],1,3,2,0,55*
COc1ccc(C(=O)N2CCCC(CNC(=O)c3ccc(F)cc3)C2)cc1OC (configuration not stated),-18,-7,-9,nt,nt
CC(=O)c1ccc(N2CCN(C(=O)c3ccc(NC4=NC5CS(=O)(=O)CC5S4)cc3)CC2)cc1 (configuration not stated),-5,0,1,nt,nt
COc1ccc(-c2nc(C)sc2CC(=O)O)cc1OC,-3,1,-10,0,-7
O=C(Nc1ccccc1O)C(c1ccccc1)c1ccccc1,8,-3,7,nt,nt
Cc1c(Cl)cccc1Nc1nc(N)nc(CN2CCc3ccccc3C2)n1,2,4,-4,-1,89*
COc1cc(NC(=O)c2cc(OC)c(OC)c(OC)c2)c(OC)cc1NC(=O)CN1CCCCC1,22,-2,5,1,9
CN(C(=O)c1cc([N+](=O)[O-])ccc1NCc1cccnc1)c1ccccc1,26,-5,4,nt,nt
Cc1ccc(-c2cc(-c3ccc(C)cc3O)[nH]n2)cc1,-3,52,71*,nt,nt
CC(OC(=O)c1ccccc1Oc1ccccc1)C(=O)NC1CC1 (configuration not stated),-4,-1,-12,-1,4
Cc1ccc(C#N)c(SCc2nnc(-c3ccc(Cl)cc3)o2)n1,16,-84*,-86,0,28
CC(=O)Nc1ccc(S(=O)(=O)N2c3ccccc3C(C)=CC2(C)C)cc1,28,-14,-13,0,100*
CC(=O)[C@@]1(O)C(C)CC2C3C=C(C)C4=Cc5c(cnn5-c5ccccc5)C[C@]4(C)C3C(O)C[C@@]21C (some centres not stated),64*,?,-57,nt,nt
COc1ccc(C(=O)NNC(=S)NC(=O)c2ccc(F)cc2)cc1Br,8,-9,-6,nt,nt

# Compound activity: PubChem BioAssay, several laboratories
